According to ChEMBL document CHEMBL4190362, “Synthesis, biological evaluation and quantitative structure-active relationships of 1,3-thiazolidin-4-one derivatives. A promising chemical scaffold endowed with high antifungal potency and low cytotoxicity” (Eur J Med Chem, 2017):

Key:
Assay type in all cases: functional
Candida tropicalis = assay: Antifungal activity against Candida tropicalis clinical isolates assessed as inhibition of microbial growth incubated for 24 hrs by broth microdilution method
In short: (§1)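 Twenty-two clinical Candida isolates (8 C. albicans, 4 C. glabrata, 3 C. tropicalis, 3 C. krusei, 2 C. parapsilosis, 2 C. sake) were identified by colony morphology and biochemistry and subcultured at 35 °C for purity. Compounds were dissolved in DMSO and tested by broth microdilution in Sabouraud dextrose broth per NCCLS/CLSI/EUCAST guidance. Values are geometric mean MIC per species (µg/mL).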

Candida parapsilosis = assay: Antifungal activity against Candida parapsilosis clinical isolates assessed as inhibition of microbial growth incubated for 24 hrs by broth microdilution method; conditions: Lodderomyces parapsilosis; in short: as §1
[Candida] sake = Antifungal activity against Candida sake clinical isolates assessed as inhibition of microbial growth incubated for 24 hrs by broth microdilution method; conditions: Fermentozyma sake; in short: as §1
Staphylococcus warneri = assay: Antibacterial activity against Staphylococcus warneri assessed as inhibition of microbial growth incubated for 18 to 22 hrs by broth microdilution method
In short: (§2)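 Broth microdilution in Mueller-Hinton II broth following NCCLS recommendations; compounds dissolved in DMSO.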

Enterobacter = assay: Antibacterial activity against Enterobacter spp. assessed as inhibition of microbial growth incubated for 18 to 22 hrs by broth microdilution method; in short: as §2
Pichia kudriavzevii = assay: Antifungal activity against Candida krusei clinical isolates assessed as inhibition of microbial growth incubated for 24 hrs by broth microdilution method; in short: as §1
Escherichia coli = assay: Antibacterial activity against Escherichia coli assessed as inhibition of microbial growth incubated for 18 to 22 hrs by broth microdilution method; in short: as §2
Staphylococcus aureus = assay: Antibacterial activity against Staphylococcus aureus assessed as inhibition of microbial growth incubated for 18 to 22 hrs by broth microdilution method; in short: as §2
Klebsiella oxytoca = assay: Antibacterial activity against Klebsiella oxytoca assessed as inhibition of microbial growth incubated for 18 to 22 hrs by broth microdilution method; in short: as §2
Nakaseomyces glabratus = assay: Antifungal activity against Candida glabrata clinical isolates assessed as inhibition of microbial growth incubated for 24 hrs by broth microdilution method; in short: as §1
Enterococcus faecalis = assay: Antibacterial activity against Streptococcus faecalis assessed as inhibition of microbial growth incubated for 18 to 22 hrs by broth microdilution method; in short: as §2
Proteus mirabilis = assay: Antibacterial activity against Proteus mirabilis assessed as inhibition of microbial growth incubated for 18 to 22 hrs by broth microdilution method; in short: as §2
Candida albicans = assay: Antifungal activity against Candida albicans clinical isolates assessed as inhibition of microbial growth incubated for 24 hrs by broth microdilution method; in short: as §1

SMILES | MIC (Candida tropicalis) [µg/mL] | MIC (Candida parapsilosis) [µg/mL] | MIC ([Candida] sake) [µg/mL] | MIC (Staphylococcus warneri) [µg/mL] | MIC (Enterobacter) [µg/mL] | MIC (Pichia kudriavzevii) [µg/mL] | MIC (Escherichia coli) [µg/mL] | MIC (Staphylococcus aureus) [µg/mL] | MIC (Klebsiella oxytoca) [µg/mL] | MIC (Nakaseomyces glabratus) [µg/mL] | MIC (Enterococcus faecalis) [µg/mL] | MIC (Proteus mirabilis) [µg/mL] | MIC (Candida albicans) [µg/mL]
CC1CCC/C1=N/N=C1/SCC(=O)N1Cc1ccccc1 (centres undefined) | 8 | 4 | 4 | ≥ 256 | ≥ 256 | 4 | ≥ 256 | ≥ 256 | ≥ 256 | 8 | ≥ 256 | ≥ 256 | 8
C/C(=N/N=C1/SCC(=O)N1Cc1ccccc1)c1ccccc1 | 128 | 4 | 4 | ≥ 256 | ≥ 256 | 4 | ≥ 256 | ≥ 256 | ≥ 256 | 4 | ≥ 256 | ≥ 256 | 8
CCC/C(CC)=N\N=C1\SCC(=O)N1Cc1ccccc1 | 4 | 8 | 8 | ≥ 256 | ≥ 256 | 4 | ≥ 256 | ≥ 256 | ≥ 256 | 4 | ≥ 256 | ≥ 256 | 4
CCCCCC/C(C)=N\N=C1\SCC(=O)N1Cc1ccccc1 | 16 | 16 | 16 | ≥ 256 | ≥ 256 | 16 | ≥ 256 | ≥ 256 | ≥ 256 | 8 | ≥ 256 | ≥ 256 | 8
O=C1CS/C(=N/N=C\c2ccc3c(c2)OCO3)N1Cc1ccccc1 | 8 | 8 | 8 | ≥ 256 | ≥ 256 | 8 | ≥ 256 | ≥ 256 | ≥ 256 | 8 | ≥ 256 | ≥ 256 | 8
CCC/C(C)=N\N=C1\SCC(=O)N1Cc1ccccc1 | 8 | 8 | 32 | ≥ 256 | ≥ 256 | 16 | ≥ 256 | ≥ 256 | ≥ 256 | 2 | ≥ 256 | ≥ 256 | 8
C/C(=N/N=C1/SCC(=O)N1Cc1ccccc1)c1ccc(/C(C)=N\N=C2\SCC(=O)N2Cc2ccccc2)cc1 | 32 | 32 | 8 | ≥ 256 | ≥ 256 | 8 | ≥ 256 | ≥ 256 | ≥ 256 | 2 | ≥ 256 | ≥ 256 | 8
C/C(=N\N=C1\SCC(=O)N1Cc1ccccc1)c1cc2ccccc2o1 | 32 | 32 | 4 | ≥ 256 | ≥ 256 | 16 | ≥ 256 | ≥ 256 | ≥ 256 | 4 | ≥ 256 | ≥ 256 | 4
C/C(=N/N=C1/SCC(=O)N1Cc1ccccc1)c1ccc([N+](=O)[O-])cc1 | 8 | 4 | 8 | ≥ 256 | ≥ 256 | 4 | ≥ 256 | ≥ 256 | ≥ 256 | 4 | ≥ 256 | ≥ 256 | 8
O=C1CS/C(=N/N=C\c2cccc3ccccc23)N1Cc1ccccc1 | 16 | 16 | 16 | ≥ 256 | ≥ 256 | 16 | ≥ 256 | ≥ 256 | ≥ 256 | 8 | ≥ 256 | ≥ 256 | 8
O=C1CS/C(=N/N=C\c2ccco2)N1Cc1ccccc1 | 8 | 4 | 4 | ≥ 256 | ≥ 256 | 4 | ≥ 256 | ≥ 256 | ≥ 256 | 4 | ≥ 256 | ≥ 256 | 8
C/C(=N/N=C1/SCC(=O)N1Cc1ccccc1)c1ccc2ccccc2c1 | 256 | 16 | 16 | ≥ 256 | ≥ 256 | 16 | ≥ 256 | ≥ 256 | ≥ 256 | 16 | ≥ 256 | ≥ 256 | 8
C/C(=N/N=C1/SCC(=O)N1Cc1ccccc1)C1CCCCC1 | 8 | 8 | 8 | ≥ 256 | ≥ 256 | 8 | ≥ 256 | ≥ 256 | ≥ 256 | 8 | ≥ 256 | ≥ 256 | 8
CCCC/C(C)=N\N=C1\SCC(=O)N1Cc1ccccc1 | 2 | 2 | 4 | ≥ 256 | ≥ 256 | 2 | ≥ 256 | ≥ 256 | ≥ 256 | 2 | ≥ 256 | ≥ 256 | 2
CC1CCC/C(=N/N=C2/SCC(=O)N2Cc2ccccc2)C1 (centres undefined) | 8 | 4 | 4 | ≥ 256 | ≥ 256 | 4 | ≥ 256 | ≥ 256 | ≥ 256 | 8 | ≥ 256 | ≥ 256 | 8
C/C(=N/N=C1/SCC(=O)N1Cc1ccccc1)c1ccc2c(c1)OCCO2 | 2 | 2 | 8 | ≥ 256 | ≥ 256 | 4 | ≥ 256 | ≥ 256 | ≥ 256 | 8 | ≥ 256 | ≥ 256 | 2
C/C(=N/N=C1/SCC(=O)N1Cc1ccccc1)c1ccncc1 | 32 | 32 | 32 | ≥ 256 | ≥ 256 | 2 | ≥ 256 | ≥ 256 | ≥ 256 | 16 | ≥ 256 | ≥ 256 | 8
C/C(=N/N=C1/SCC(=O)N1Cc1ccccc1)c1ccccn1 | 28 | 256 | 256 | ≥ 256 | ≥ 256 | 256 | ≥ 256 | ≥ 256 | ≥ 256 | 16 | ≥ 256 | ≥ 256 | 256
C/C(=N/N=C1/SCC(=O)N1Cc1ccccc1)c1cc2ccccc2oc1=O | 256 | 128 | 128 | ≥ 256 | ≥ 256 | 128 | ≥ 256 | ≥ 256 | ≥ 256 | 32 | ≥ 256 | ≥ 256 | 256
O=C1CS/C(=N/N=C\c2ccncc2)N1Cc1ccccc1 | 256 | 256 | 256 | ≥ 256 | ≥ 256 | 256 | ≥ 256 | ≥ 256 | ≥ 256 | 256 | ≥ 256 | ≥ 256 | 256
O=C1CS/C(=N/N=C\c2ccccc2[N+](=O)[O-])N1Cc1ccccc1 | 2 | 2 | 4 | ≥ 256 | ≥ 256 | 2 | ≥ 256 | ≥ 256 | ≥ 256 | 2 | ≥ 256 | ≥ 256 | 2
C/C(=N/N=C1/SCC(=O)N1Cc1ccccc1)c1cccs1 | 16 | 8 | 8 | ≥ 256 | ≥ 256 | 4 | ≥ 256 | ≥ 256 | ≥ 256 | 4 | ≥ 256 | ≥ 256 | 2
C/C(=N/N=C1/SCC(=O)N1Cc1ccccc1)C1CC1 | 2 | 2 | 2 | ≥ 256 | ≥ 256 | 2 | ≥ 256 | ≥ 256 | ≥ 256 | 4 | ≥ 256 | ≥ 256 | 2
